Among the data in ChEMBL document CHEMBL1125136, “Quinolone antibacterial agents substituted at the 7-position with spiroamines. Synthesis and structure-activity relationships” (1990) are MIC, ED50 and minimum concentration for gyrase-mediated DNA cleavage values, retold here.

One assay has as its system Enterococcus faecalis. The assay can be described thus: Evaluated for minimum inhibitory concentration against gram-positive bacteria Staphylococcus faecalis MGH-2.
Another assay deals with Pseudomonas. The assay can be described thus: Evaluated for minimum inhibitory concentration against gram-negative bacteria Pseudomonas rettgeri H1771. The format is functional. In outline:
(§1)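 Broth microdilution MIC by standard technique. Values come from duplicate experiments and are stated as accurate to ±50%.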

Assay [1] concerns Escherichia coli. The assay can be described thus: In vivo protective dose was determined in mouse protection assay in Escherichia coli Vogel after subcutaneous administration. To be noted: sc, read-out: PD50. The assay is classed as functional. In outline: (§2)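 Female Charles River CD-1 mice were given an acute, lethal, systemic infection. A single dose of compound was given at the time of challenge, by the route stated in the line, with 16 animals per dose level. The read-out is the median protective dose (PD50, mg/kg). Per the footnote, values come from 16 animals per test, with a mean variation of ±34%.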

In a further assay the test system is Klebsiella pneumoniae. Description: Evaluated for minimum inhibitory concentration against gram-negative bacteria Klebsiella pneumoniae MGH-2. The format is functional. In outline: as §1
In assay [2] the test system is Escherichia coli. The assay can be described thus: Evaluated for minimum inhibitory concentration against gram-negative bacteria Escherichia coli Vogel. The assay is classed as functional. In outline:
as §1

Assay [3] deals with Escherichia coli. Description: In vivo protective dose for mouse protection assay in Escherichia coli Vogel after peroral administration. The format is functional. To be noted: po, read-out: PD50. In outline:
as §2

Assay [4] has as its system Staphylococcus aureus. The assay can be described thus: Evaluated for minimum inhibitory concentration against […] bacteria Staphylococcus aureus H228. The assay is classed as functional. In outline:
as §1

In assay [5] the test system is Staphylococcus aureus. Description: Evaluated for minimum inhibitory concentration against […] bacteria Staphylococcus aureus UC-76. The assay is classed as functional. In outline:
as §1

A further assay relates to Pseudomonas aeruginosa. Description: Evaluated for minimum inhibitory concentration against gram-negative bacteria Pseudomonas aeruginosa UI-18. The assay is classed as functional. In outline: as §1
The next assay deals with Enterobacter cloacae. Description: Evaluated for minimum inhibitory concentration against gram-negative bacteria Enterobacter cloacae HA 2646. The format is functional.
Assay [6] concerns Escherichia coli. Description: Evaluated for minimum concentration needed to produce linear DNA at an intensity relative to oxolinic acid at 10 mg/mL. by gyrase mediated cleavage of DNA in Escherichia coli 560. The assay is classed as functional. To be noted: read-out: MIC.
Another assay concerns Streptococcus pyogenes. The assay can be described thus: Evaluated for minimum inhibitory concentration against gram-positive bacteria Streptococcus pyogenes C203.
Assay [7] in a line: Evaluated for minimum inhibitory concentration against […] bacteria […] SV-1. The assay is classed as functional. In outline: as §1

In brackets after ≈: the same amount, converted by molar mass.

Turning to `O=C(O)c1cn(C2CC2)c2c(F)c(N3CCC4(CCNC4)C3)c(F)cc2c1=O` (stereo not given), the MIC (as a rule, the lowest concentration found to suppress growth) was 0.4 µg/mL (≈ 1.03 µM) against Enterococcus faecalis; 0.8 µg/mL (≈ 2.05 µM) in the assay with Pseudomonas; 0.4 µg/mL (≈ 1.03 µM) with Klebsiella pneumoniae; 0.2 µg/mL (≈ 0.514 µM) against Escherichia coli [2]; 0.2 µg/mL (≈ 0.514 µM) in the assay on Staphylococcus aureus [4]; 0.025 µg/mL (≈ 0.0642 µM) against Staphylococcus aureus [5]. The MIC with Pseudomonas aeruginosa came to 1.6 µg/mL (≈ 4.11 µM); in the assay on Enterobacter cloacae, 0.2 µg/mL (≈ 0.514 µM); with Streptococcus pyogenes it was 0.025 µg/mL (≈ 0.0642 µM); in [7], 0.1 µg/mL (≈ 0.257 µM). The ED50 is 7 mg/kg in the assay with Escherichia coli [1] and above 100 mg/kg in the assay with Escherichia coli [3]. In addition, in the assay with Escherichia coli [6], the minimum concentration for gyrase-mediated DNA cleavage worked out at 0.1 µg/mL.
As for `O=C(O)c1cn(C2CC2)c2c(F)c(N3CCC4(CCCN4)C3)c(F)cc2c1=O` (stereo not given), the MIC in the assay on Enterococcus faecalis worked out at 0.4 µg/mL (≈ 1.03 µM); against Pseudomonas it was 0.8 µg/mL (≈ 2.05 µM); in the assay on Klebsiella pneumoniae it was 0.1 µg/mL (≈ 0.257 µM); against Escherichia coli [2], 0.025 µg/mL (≈ 0.0642 µM); in the assay with Staphylococcus aureus [4], 0.05 µg/mL (≈ 0.128 µM); in the assay on Staphylococcus aureus [5], 0.4 µg/mL (≈ 1.03 µM). The MIC with Pseudomonas aeruginosa turned out to be 0.2 µg/mL (≈ 0.514 µM); against Enterobacter cloacae, 0.025 µg/mL (≈ 0.0642 µM); with Streptococcus pyogenes it was 0.4 µg/mL (≈ 1.03 µM); in [7], 0.4 µg/mL (≈ 1.03 µM). Besides, the ED50 with Escherichia coli [1] was found to be 1 mg/kg; in the assay on Escherichia coli [3], 4 mg/kg. Besides, the minimum concentration for gyrase-mediated DNA cleavage in the assay with Escherichia coli [6] stood at 0.5 µg/mL.
In the case of `CCn1cc(C(=O)O)c(=O)c2cc(F)c(N3CCC(N)C3)c(F)c21` (stereo not given), the minimal inhibitory concentration (MIC) against Enterococcus faecalis was found to be 0.8 µg/mL (≈ 2.37 µM); against Pseudomonas, 0.2 µg/mL (≈ 0.593 µM); against Klebsiella pneumoniae, 0.2 µg/mL (≈ 0.593 µM); with Escherichia coli [2] it was 0.05 µg/mL (≈ 0.148 µM); in the assay on Staphylococcus aureus [4] it was 0.4 µg/mL (≈ 1.19 µM); with Staphylococcus aureus [5], 0.05 µg/mL (≈ 0.148 µM). Further, the MIC was 0.4 µg/mL (≈ 1.19 µM) in the assay with Pseudomonas aeruginosa, 0.1 µg/mL (≈ 0.296 µM) against Enterobacter cloacae, 0.4 µg/mL (≈ 1.19 µM) with Streptococcus pyogenes and 0.4 µg/mL (≈ 1.19 µM) in assay [7]. Further, the minimum concentration for gyrase-mediated DNA cleavage in the assay with Escherichia coli [6] is 1 µg/mL.
As for `CCNCC1CCN(c2c(F)cc3c(=O)c(C(=O)O)cn(C4CC4)c3c2F)C1` (stereo not given) [PD-117558], the MIC amounted to 0.025 µg/mL (≈ 0.0639 µM) against Enterococcus faecalis; 0.2 µg/mL (≈ 0.511 µM) against Pseudomonas; 0.1 µg/mL (≈ 0.255 µM) with Klebsiella pneumoniae; 0.05 µg/mL (≈ 0.128 µM) with Escherichia coli [2]; 0.025 µg/mL (≈ 0.0639 µM) against Staphylococcus aureus [4]; 0.006 µg/mL (≈ 0.0153 µM) in the assay on Staphylococcus aureus [5]. Further, the MIC against Pseudomonas aeruginosa amounted to 0.4 µg/mL (≈ 1.02 µM); in the assay with Enterobacter cloacae it was 0.1 µg/mL (≈ 0.255 µM); against Streptococcus pyogenes it was 0.025 µg/mL (≈ 0.0639 µM); in [7] it was 0.025 µg/mL (≈ 0.0639 µM). In the assay with Escherichia coli [6], the minimum concentration for gyrase-mediated DNA cleavage came out at 0.25 µg/mL.
In the case of `O=C(O)c1cn(C2CC2)c2cc(N3CCNCC3)c(F)cc2c1=O` [CIPROFLOXACIN], the MIC stood at 0.4 µg/mL (≈ 1.21 µM) against Enterococcus faecalis; 0.025 µg/mL (≈ 0.0754 µM) with Pseudomonas; 0.025 µg/mL (≈ 0.0754 µM) in the assay with Klebsiella pneumoniae; 0.025 µg/mL (≈ 0.0754 µM) with Escherichia coli [2]; 1.6 µg/mL (≈ 4.83 µM) against Staphylococcus aureus [4]; 0.1 µg/mL (≈ 0.302 µM) in the assay on Staphylococcus aureus [5]. In addition, the MIC against Pseudomonas aeruginosa came out at 0.1 µg/mL (≈ 0.302 µM); against Streptococcus pyogenes, 0.2 µg/mL (≈ 0.604 µM); in assay [7], 0.4 µg/mL (≈ 1.21 µM).
As to `CC1COc2c(N3CCC4(CCN(C)C4)C3)c(F)c(N)c3c(=O)c(C(=O)O)cn1c23` (stereo not given), the MIC amounted to 0.4 µg/mL (≈ 0.96 µM) in the assay with Enterococcus faecalis; 6.3 µg/mL (≈ 15.1 µM) with Pseudomonas; 0.8 µg/mL (≈ 1.92 µM) against Klebsiella pneumoniae; 0.4 µg/mL (≈ 0.96 µM) with Escherichia coli [2]; 0.4 µg/mL (≈ 0.96 µM) in the assay on Staphylococcus aureus [4]; 0.1 µg/mL (≈ 0.24 µM) in the assay on Staphylococcus aureus [5]. Moreover, the MIC against Pseudomonas aeruginosa was 12.5 µg/mL (≈ 30 µM); against Enterobacter cloacae it was 0.4 µg/mL (≈ 0.96 µM); in the assay on Streptococcus pyogenes, 0.2 µg/mL (≈ 0.48 µM); in assay [7], 0.4 µg/mL (≈ 0.96 µM). In the assay with Escherichia coli [6], the minimum concentration for gyrase-mediated DNA cleavage came to 1 µg/mL.
On to `CCn1cc(C(=O)O)c(=O)c2c(F)c(F)c(N3CCC4(CCN(C)C4)C3)c(F)c21` (stereo not given), for which the MIC against Enterococcus faecalis is 1.6 µg/mL (≈ 3.91 µM); against Pseudomonas, 6.3 µg/mL (≈ 15.4 µM); in the assay with Klebsiella pneumoniae it was 1.6 µg/mL (≈ 3.91 µM); against Escherichia coli [2], 0.8 µg/mL (≈ 1.95 µM); against Staphylococcus aureus [4] it was 0.8 µg/mL (≈ 1.95 µM); with Staphylococcus aureus [5], 0.2 µg/mL (≈ 0.489 µM). Besides, the MIC was found to be 6.3 µg/mL (≈ 15.4 µM) in the assay on Pseudomonas aeruginosa, 0.8 µg/mL (≈ 1.95 µM) in the assay with Enterobacter cloacae, 1.6 µg/mL (≈ 3.91 µM) in the assay with Streptococcus pyogenes and 0.8 µg/mL (≈ 1.95 µM) in [7]. The ED50 in the assay on Escherichia coli [1] worked out at 12.5 mg/kg; with Escherichia coli [3] it was 22 mg/kg. In addition, the minimum concentration for gyrase-mediated DNA cleavage in the assay with Escherichia coli [6] is 5 µg/mL.
`CCn1cc(C(=O)O)c(=O)c2cc(F)c(N3CCC4(CCNC4)C3)c(F)c21` (stereo not given): the MIC with Enterococcus faecalis turned out to be 0.2 µg/mL (≈ 0.53 µM); with Pseudomonas it was 1.6 µg/mL (≈ 4.24 µM); in the assay with Klebsiella pneumoniae, 0.2 µg/mL (≈ 0.53 µM); in the assay on Escherichia coli [2], 0.1 µg/mL (≈ 0.265 µM); in the assay on Staphylococcus aureus [4] it was 0.1 µg/mL (≈ 0.265 µM); in the assay with Staphylococcus aureus [5] it was 0.05 µg/mL (≈ 0.132 µM). In addition, the MIC came out at 0.8 µg/mL (≈ 2.12 µM) in the assay on Pseudomonas aeruginosa, 0.2 µg/mL (≈ 0.53 µM) against Enterobacter cloacae, 0.1 µg/mL (≈ 0.265 µM) in the assay on Streptococcus pyogenes and 0.2 µg/mL (≈ 0.53 µM) in assay [7]. For the same molecule, the ED50 was 15 mg/kg with Escherichia coli [1] and above 100 mg/kg in the assay with Escherichia coli [3]. Moreover, the minimum concentration for gyrase-mediated DNA cleavage in the assay with Escherichia coli [6] is 2.5 µg/mL.
On to `CC1COc2c(N3CCN(C)CC3)c(F)cc3c(=O)c(C(=O)O)cn1c23` (stereo not given) [OFLOXACIN], for which the MIC with Enterococcus faecalis came to 6.3 µg/mL (≈ 17.4 µM); against Pseudomonas, 0.4 µg/mL (≈ 1.11 µM); with Klebsiella pneumoniae it was 0.2 µg/mL (≈ 0.553 µM); in the assay on Escherichia coli [2] it was 0.2 µg/mL (≈ 0.553 µM); in the assay on Staphylococcus aureus [4] it was 3.1 µg/mL (≈ 8.58 µM); in the assay with Staphylococcus aureus [5], 0.4 µg/mL (≈ 1.11 µM). Further, the MIC against Pseudomonas aeruginosa amounted to 1.6 µg/mL (≈ 4.43 µM); in the assay with Enterobacter cloacae it was 0.1 µg/mL (≈ 0.277 µM); in the assay on Streptococcus pyogenes it was 3.1 µg/mL (≈ 8.58 µM); in assay [7], 0.4 µg/mL (≈ 1.11 µM). The minimum concentration for gyrase-mediated DNA cleavage with Escherichia coli [6] is 6.2 µg/mL.
